Paper PMC3589724 (Scientific Reports, 2013)
Read-outs that look alike come from different tables or passages of the source.

Assays:
[1] = test system: synaptic transmission, CA1 hippocampal synapses; settings: cited from earlier work
Ca^2+/CaM = assay: ITC binding to Ca^2+/CaM; settings: buffer B (20 mM HEPES pH 8.0, 100 mM NaCl, 10 mM CaCl2), 24°C, single-site fitting model
Method in brief: (§1)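 CaM (His6-tagged, E. coli-expressed; mutants made by inverse PCR) is injected into full-length wild-type or point-mutant Nm/Ng, or into synthetic IQ peptides (Nm 34–57, Ng 27–50). Apo and mutant CaM are in buffer A; Ca2+/CaM is in buffer B. Samples are degassed. VP-ITC or iTC200, 24°C, 10 (or 2) μl injections at 5 (or 2) min intervals. Buffer-titration dilution heats are subtracted, and a single-site fit gives Ka.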

apoCaM = assay: ITC binding to apo CaM; settings: for Association constant Ka: apoCaM, buffer A (20 mM Imidazole pH 8.0, 100 mM NaCl, 2 mM EGTA), 24°C, single-site fitting model
Method in brief: as §1

CaMWT = assay: ITC binding to wild-type CaM; settings: point mutants of Nm/Ng
Method in brief: as §1

CaM = settings: in vivo CaM binding, cited from earlier work
[2] = Ser36-phosphorylated; cited from earlier work
CaME85A/F142A = assay: ITC binding to CaM double mutant E85A/F142A; settings: buffer A (20 mM Imidazole pH 8.0, 100 mM NaCl, 2 mM EGTA), 24°C
Method in brief: as §1

Substance | Association constant Ka (Ca^2+/CaM) | Association constant Ka (apoCaM) | Ng-CaM binding (CaM) | further results
neurogranin [NgWT] | 0.96 10^6 M^−1 | 23 10^6 M^−1 |  | synaptic transmission / strength ([1]; overexpression, listed as wild-type Ng): potentiates synaptic transmission; synaptic strength ([1]; through interaction with CaM): enhances synaptic strength; affinity to apo CaM relative to Ca^2+/CaM (apoCaM; in words): higher affinity than that to Ca^2+/CaM
NgIQ: synthetic wild-type IQ motif peptide of Ng, aa27–50 (NAAAAKIQASFRGHMARKKIKSGE) | 0.3 10^6 M^−1 | 2.3 10^6 M^−1 |  | 
NmIQ: synthetic wild-type IQ motif peptide of Nm, aa34–57 | 1.6 10^6 M^−1 | 25 10^6 M^−1 |  | 
NgR38A: full-length Ng point mutant Arg38Ala; GFP-tagged in the electrophysiology experiments |  |  |  | binding to CaM (in words) (CaMWT): completely abolish; binding to apo CaM (in words) (apoCaM; mutant Ng): does not bind to the apo CaM
Ile33Gln (I33Q): Ng point mutant Ile33Gln (literature) |  |  | completely inhibits the binding | 
Arg38Gln (R38Q): Ng point mutant Arg38Gln (literature) |  |  | reduce Ng-CaM binding | Ng-CaM binding (CaM; listed as Arg38Gln): reduce the binding strength
Ser36-phosphorylated Ng: Ng phosphorylated at Ser36 by PKC [reference compound] |  |  |  | binding to CaM and phosphatidic acid [2]: unable to bind CaM and phosphatidic acid; synaptic strength ([1]; Ser36-phosphorylated): unable to enhance synaptic strength
Ser36Asp (S36D): Ng point mutant Ser36Asp (literature) |  |  | reduce Ng-CaM binding | 
neuromodulin [NmWT] | 0.52 10^6 M^−1 | 7.9 10^6 M^−1 |  | Association constant Ka (CaME85A/F142A): 0.46 10^6 M^−1
